Published values collected from several papers.
Protocols differ between the studies behind these lines.
Target: Serine/threonine-protein kinase BRSK2 (BRSK2, Homo sapiens, UniProt Q8IWQ3)
Residues used in one study (Q8IWQ3 1-736): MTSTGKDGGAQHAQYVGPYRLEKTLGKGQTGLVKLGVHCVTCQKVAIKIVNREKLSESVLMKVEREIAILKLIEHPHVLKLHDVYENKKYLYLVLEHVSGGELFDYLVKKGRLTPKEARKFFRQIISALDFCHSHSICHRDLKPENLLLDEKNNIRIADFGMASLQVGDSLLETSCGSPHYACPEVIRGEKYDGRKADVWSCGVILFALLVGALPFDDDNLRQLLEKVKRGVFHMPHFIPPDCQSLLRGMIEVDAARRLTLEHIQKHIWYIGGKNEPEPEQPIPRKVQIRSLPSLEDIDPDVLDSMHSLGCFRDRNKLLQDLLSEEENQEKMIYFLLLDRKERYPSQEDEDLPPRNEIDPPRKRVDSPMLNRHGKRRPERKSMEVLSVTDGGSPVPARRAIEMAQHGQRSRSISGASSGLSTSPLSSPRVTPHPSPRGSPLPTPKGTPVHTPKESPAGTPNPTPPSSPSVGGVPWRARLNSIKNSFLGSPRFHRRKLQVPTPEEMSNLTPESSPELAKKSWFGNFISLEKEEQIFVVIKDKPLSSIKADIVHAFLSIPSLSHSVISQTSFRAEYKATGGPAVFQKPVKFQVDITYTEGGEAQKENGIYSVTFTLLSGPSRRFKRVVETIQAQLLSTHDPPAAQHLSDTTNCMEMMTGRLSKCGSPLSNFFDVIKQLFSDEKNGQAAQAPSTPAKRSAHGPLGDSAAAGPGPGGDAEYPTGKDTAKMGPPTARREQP

| Compound | effect on | mode | method | tested at | quantity | result |
| --- | --- | --- | --- | --- | --- | --- |
| COc1ncccc1-c1cnn2ccc(N3CCN(C(=O)OC(C)C)CC3)nc12 | binding | – | competition with immobilised ligand | 1 µM | remaining binding | 82% |
| Cc1nn(C)cc1-c1nc2c(N3CCN(Cc4ccc(Cl)cc4)CC3)c(Cl)cnc2[nH]1 | binding | – | competition with immobilised ligand | 1 µM | remaining binding | 100% |
| CC(C)(C)c1cc(C=C(C#N)C#N)cc(Br)c1O | enzyme activity | inhibitor | – | 0.5 µM | remaining activity | 94.5% |
| N#CC1(c2ccccn2)CCN(Cc2cc(C(=O)O)c(=O)n3ccccc23)CC1 | cell-free assay | – | competition with immobilised ligand | 1 µM | remaining binding | 100% |
| COc1cc(Nc2ncc(F)c(Nc3ccc4c(n3)NC(=O)C(C)(C)O4)n2)cc(OC)c1OC | binding | – | competition with immobilised ligand | 10 µM | inhibition | 0% |
| O=c1[nH]c2ccccc2n1C1CCN(Cc2ccc(-c3[nH]c4cc5ncnc5cc4nc3-c3ccccc3)cc2)CC1 | cell-free assay | – | – | 0.5 µM | remaining signal | 106% |
| Cn1cncc1[C@@](O)(COc1ccc(C#N)cc1-c1ccc(OC(F)(F)F)cc1)c1ccc(C#N)cc1 | cell-free assay | – | competition with immobilised ligand | 1 µM | remaining binding | 100% |
| Nc1ncc(-c2nc(N3CCOCC3)nc(N3CCOCC3)n2)c(C(F)F)n1 | binding | – | competition with immobilised ligand | 10 µM | remaining binding | 92% |
